Results on two molecules are retold here after PMC4488387 (Nature methods, 2015).

The target of assay [1] is T1, Nluc-A1 receptor (Homo sapiens, UniProt P30542).
T1 sequence (P30542 2-326 limits assumed): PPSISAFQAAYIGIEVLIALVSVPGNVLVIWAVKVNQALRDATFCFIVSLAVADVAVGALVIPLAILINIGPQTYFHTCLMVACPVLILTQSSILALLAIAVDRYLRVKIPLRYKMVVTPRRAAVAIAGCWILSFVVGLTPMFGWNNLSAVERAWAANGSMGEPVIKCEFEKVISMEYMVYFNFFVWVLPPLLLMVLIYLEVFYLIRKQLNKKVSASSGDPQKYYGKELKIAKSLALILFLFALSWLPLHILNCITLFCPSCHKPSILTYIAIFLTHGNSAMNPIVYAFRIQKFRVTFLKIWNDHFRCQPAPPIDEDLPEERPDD
Briefly: NanoBRET saturation binding, HEK293 cells stably expressing Nluc-A1. As to conditions: Nluc-A1, concentrations up to 500 nM, non-specific 1 μM DPCPX.

The target of assay [2] is T1, Nluc-A1 receptor. Nature of the assay: NanoBRET association kinetics of CA200645 binding. The following applies: read-out: KD from kinetics (koff/kon); Nluc-A1, room temperature, 60 min, n=3. In a few lines:
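Stable single-cell-cloned HEK293 Nluc-A1 cells were seeded 24 h ahead. Medium was replaced with HBSS containing 10 uM furimazine and equilibrated 15 min in the reader. The fluorescent ligand was then added at several concentrations, and each well was read once per min for 60 min.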
In general terms: Bioluminescence resonance energy transfer reports proximity on the nanometre scale.

With `COc1ccc(-n2nc3c(NC(=O)CCC(=O)NCCOCCOCCNC(=O)CCCCCNC(=O)COc4ccc(/C=C/C5=[N+]6C(=Cc7ccc(-c8cccs8)n7[B-]6(F)F)C=C5)cc4)nc4ccccc4n3c2=O)cc1` [AV039], the “saturable specific BRET signal” value at Nluc-A1 receptor [1] is “did not detect a saturable specific BRET signal”.
CA200645: the Kd on Nluc-A1 receptor [2] was determined as 20.4 ± 6.9 nM.
